The list is not random: actives were taken first. Their share in the collection is about 2%.
FLuc inh counter: firefly luciferase enzyme inhibitors, primary screen, artefact control for luciferase-based inhibitor screens, biochemical, luminescence, ATPLite; 10 min; inhibition, % at 10 µM; hit rate 1.5% among 200,000; AID 1006, 2008;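 active = inhibition above about 50% when tested at 10 µM, limit read from the data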
Target sequence (P08659 whole entry, looked up): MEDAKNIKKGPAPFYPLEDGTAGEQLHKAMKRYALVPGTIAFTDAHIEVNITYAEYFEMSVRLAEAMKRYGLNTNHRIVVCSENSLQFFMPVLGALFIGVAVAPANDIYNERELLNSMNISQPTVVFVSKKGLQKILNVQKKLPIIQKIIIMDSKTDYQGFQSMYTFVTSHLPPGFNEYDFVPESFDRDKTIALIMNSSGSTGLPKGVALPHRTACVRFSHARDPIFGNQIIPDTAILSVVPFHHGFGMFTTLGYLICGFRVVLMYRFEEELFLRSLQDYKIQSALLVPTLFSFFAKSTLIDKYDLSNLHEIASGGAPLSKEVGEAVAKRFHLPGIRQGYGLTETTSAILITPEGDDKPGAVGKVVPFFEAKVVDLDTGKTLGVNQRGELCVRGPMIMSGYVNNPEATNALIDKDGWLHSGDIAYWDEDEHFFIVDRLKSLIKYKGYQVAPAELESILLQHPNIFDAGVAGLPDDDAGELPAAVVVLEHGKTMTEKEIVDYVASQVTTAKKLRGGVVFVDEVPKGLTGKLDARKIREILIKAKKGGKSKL
TRAIL sens C8: viability loss with TRAIL in NB7+C8 cells, primary screen, TRAIL sensitizer project, cell-based, ATPlite luminescence. inhibition (viability loss, TRAIL sensitization), % at 10 µM. hit rate 1% among 360,000. AID 624354, 2012;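 active = compounds causing at least 50% loss of cell viability in the single-dose screen, relative to plate controls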
FLuc act counter: FLuc activators, initial screening, artefact control for FLuc-dependent activation tests, biochemical, ATPlite luminescence | Luciferin 4-monooxygenase (Photinus pyralis), P08659 | ATPlite luciferase biochemical, 10 min; 0 = ATP-free wells, 1 = DMSO control | activation factor at 10 µM | 200,000 tested, under 10 active | AID 1027, 2008;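 active = luciferase activation factor, scaled between plate controls, of at least 2 with compound at 10 µM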
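Assay system: Luciferase/luciferin detection reagent, cell-free biochemical luciferase assay / Read-out: luciferase activation / Benchmarks: No-ATP low control, compound-free enzyme-plus-ATP high control / Medium: PBS buffer for ATP / Detection: luminescence measurement of luciferase light output / Schedule: 10 min at ambient temperature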
PPC-1+TRAIL kill: compounds killing PPC-1 cancer cells with TRAIL present, primary screen, TRAIL potentiator project, ATPLite luminescence, uHTS | PPC-1 cells + TRAIL, ATPLite viability luminescence | cell killing (% activity), % at 4 µM or 5 µM | hit rate 0.41% among 220,000;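 active = cell killing above 50% in the first pass at 4 µM, then a duplicate retest at 5 µM averaging 50% or more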;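 also: plate controls were cells with TRAIL plus DMSO for no effect and medium-only wells lacking cells for full effect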
HSP90 refold inh: HSP90 inhibitors, primary screen, cell lysate, luminescence; Heat shock protein HSP 90 (rabbit reticulocyte lysate; luciferase refolding); Rabbit reticulocyte lysate, luciferase refolding luminescence, 3 h; inhibition, % at 5.6 µM; hit rate 0.91% among 290,000;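 active = inhibition above the screen-wide mean plus 3 SD, computed separately per campaign, cut at about 16% in these data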;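 also: 0% = DMSO wells and 100% = 60 µM geldanamycin wells; inhibitors lower the luminescence because luciferase stays unfolded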
Numbers without * were called inactive; nt = no result shown.

SMILES	FLuc inh counter	TRAIL sens C8	FLuc act counter	PPC-1+TRAIL kill	HSP90 refold inh
COc1ccc(-n2c(O)c(C(C)=NCCN3CCNCC3)c(=O)[nH]c2=O)cc1	-7	11	1.1	11	4
CCOC(=O)[C@]12Cc3cc(C)ccc3[C@H]1N(C1CCCCC1)C(=O)c1ccccc12	nt	92*	nt	nt	nt
COc1ccc(N=Nc2c(O)[nH]c(=S)[nH]c2=O)cc1	59*	20	0.4	11	-1
O=[N+]([O-])c1ccc(N2CCOCC2)c2c1no[n+]2[O-]	nt	94*	nt	nt	nt
CNC(=O)Oc1c(C)[nH]ccc1=O	nt	10	nt	nt	nt
O=[N+]([O-])c1oc2ccc3ccccc3c2c1CCO	nt	-5	nt	nt	nt
CC1CC(C)CC(C)C(O)C(C#N)=CC=CCC(C2CCCC2C(=O)O)OC(=O)CC(O)C(C)C1 (stereo unspecified)	nt	66*	nt	nt	nt
CCCOC(=O)c1ccc(-[n+]2c(-c3ccccc3)cc(-c3ccccc3)cc2-c2ccccc2)cc1	nt	58*	nt	nt	nt
CC(=O)OC1CC(OC2C(O)CC(OC3C(O)CC(OC4CCC5(C)C(CCC6C5CC(O)C5(C)C(C7=CC(=O)OC7)CCC65O)C4)OC3C)OC2C)OC(C)C1OC1OC(CO)C(O)C(O)C1O (stereo unspecified)	nt	67*	nt	nt	nt
Cc1ccc2nc3c(cc2c1)CC1(C(=O)N(C)C(=O)N(C)C1=O)C1CCCCN31 (stereo unspecified)	53*	28	0.5	38	0
CCCC[C@@H](C)C[C@@H](C)C(=O)N(C)[C@@H](CC(C)C)C(=O)N[C@H](C(=O)N(C)[C@H](C(=O)N1C[C@@H](O)C[C@H]1C(=O)N1C(=O)C=C[C@@H]1C)C(C)C)C(C)OC(C)=O (stereo partly specified)	nt	89*	nt	nt	nt
Cc1ccc(-c2cc(-c3ccc(C)cc3)[n+](-c3ccc(C(=O)[O-])cc3)c(-c3ccc(C)cc3)c2)cc1	nt	6	nt	nt	nt
CC(=O)C1CCC2C3CCC4CC(O)CCC4(C)C3CCC12C (stereo unspecified)	nt	-8	nt	nt	nt
Oc1cccc(/C=N/NP(=S)(c2ccccc2)c2ccccc2)c1	2	-7	1	3	3
COc1ccc(-n2nnnc2C(c2cc3ccccc3o2)N2CCC(n3c(=O)[nH]c4ccccc43)CC2)cc1 (stereo unspecified)	nt	66*	nt	nt	nt
CCOC(=O)[C@]12Cc3c(cc(OC)c(OC)c3OC)[C@H]1N(C(C)C)C(=O)c1cc(OC)ccc12	nt	46	nt	nt	nt
O=P(O)(Oc1ccccc1)OC(c1ccccc1)C(F)(F)C(F)(F)F (stereo unspecified)	0	-1	1	16	-1
CCOC(=O)[C@]12Cc3ccc(C)cc3[C@H]1N(C1CCCCC1)C(=O)c1cc(OC)ccc12	nt	95*	nt	nt	nt
C[C@]12CC[C@H]3[C@@H](CC[C@]4(O)C[C@@H](O)CC[C@]34C=O)[C@@]1(O)CC[C@@H]2C1=CC(=O)OC1	nt	61*	nt	nt	nt
O=C1C(=O)c2cccc3cccc1c23	-6	-1	1.1	23	-4
CC(=O)[C@H]1CCC2C3CC[C@H]4C[C@@H](O)CC[C@]4(C)C3CC[C@@]21C (stereo partly specified)	nt	-3	nt	nt	nt
C=CCn1c(O)c(C(CC)=NCc2cc(OC)cc(OC)c2)c(=O)[nH]c1=O	0	50*	1	20	0
c1ccc2sc(NC3=NCCN3)nc2c1	10	-2	0.9	20	-2
CCOC(=O)c1c(N)n(Cc2ccc(OC)cc2)c2nc3ccccc3nc12	-6	nt	1.1	2	2
O=[N+]([O-])c1ccc(Cl)c([N+](=O)[O-])c1	nt	81*	nt	nt	nt
SMILES	FLuc inh counter	TRAIL sens C8	FLuc act counter	PPC-1+TRAIL kill	HSP90 refold inh
O=c1[nH]c(=S)[nH]c(O)c1N=Nc1ccc2c(c1)OCO2	53*	17	0.5	20	-1
C/C(=C\c1ccc(N(C)C)cc1)[N+](=O)[O-]	6	50*	0.9	36	4
Cn1c(NN=O)nc2ccccc21	44	57*	0.6	39	-2
CCN(C(=O)COC(=O)c1cc(C)n(C2CC2)c1C)c1ccccc1	nt	-6	nt	nt	nt
ClCCN(CCCl)c1ccc(-n2cnc3c(Cl)ncnc32)cc1	nt	86*	nt	nt	nt
CC(=O)O[C@]1(C)C(=O)OC/C2=C/CN(C)CCC(OC(=O)[C@@](O)(C(C)O)C[C@H]1C)C2=O (stereo partly specified)	nt	3	nt	nt	7
